Assays:
[1] = target: T1, Alpha-1B adrenergic receptor (Homo sapiens, UniProt P35368); test: Displacement of [3H]prazosin from human cloned alpha1B adrenoceptor expressed in CHO cell membranes after 30 mins by liquid scintillation counter
T1 sequence (P35368 whole entry): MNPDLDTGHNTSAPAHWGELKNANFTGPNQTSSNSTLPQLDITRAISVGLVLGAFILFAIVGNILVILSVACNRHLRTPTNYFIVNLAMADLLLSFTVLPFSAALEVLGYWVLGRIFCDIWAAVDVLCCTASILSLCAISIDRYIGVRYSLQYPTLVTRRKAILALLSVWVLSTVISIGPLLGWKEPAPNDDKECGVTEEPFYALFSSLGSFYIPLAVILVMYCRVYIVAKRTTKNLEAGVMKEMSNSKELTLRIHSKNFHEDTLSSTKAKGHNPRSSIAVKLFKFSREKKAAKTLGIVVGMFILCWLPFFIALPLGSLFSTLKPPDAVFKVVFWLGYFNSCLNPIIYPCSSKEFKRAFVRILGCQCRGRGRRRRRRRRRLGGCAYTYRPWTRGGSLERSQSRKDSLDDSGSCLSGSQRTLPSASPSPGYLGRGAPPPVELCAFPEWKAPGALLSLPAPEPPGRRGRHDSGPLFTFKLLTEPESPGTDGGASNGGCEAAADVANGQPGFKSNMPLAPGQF

[2] = target: T2, Alpha-1A adrenergic receptor (Homo sapiens, UniProt P35348); test: Displacement of [3H]prazosin from human cloned alpha1A adrenoceptor expressed in CHO cell membranes after 30 mins by liquid scintillation counter
T2 sequence (P35348 whole entry): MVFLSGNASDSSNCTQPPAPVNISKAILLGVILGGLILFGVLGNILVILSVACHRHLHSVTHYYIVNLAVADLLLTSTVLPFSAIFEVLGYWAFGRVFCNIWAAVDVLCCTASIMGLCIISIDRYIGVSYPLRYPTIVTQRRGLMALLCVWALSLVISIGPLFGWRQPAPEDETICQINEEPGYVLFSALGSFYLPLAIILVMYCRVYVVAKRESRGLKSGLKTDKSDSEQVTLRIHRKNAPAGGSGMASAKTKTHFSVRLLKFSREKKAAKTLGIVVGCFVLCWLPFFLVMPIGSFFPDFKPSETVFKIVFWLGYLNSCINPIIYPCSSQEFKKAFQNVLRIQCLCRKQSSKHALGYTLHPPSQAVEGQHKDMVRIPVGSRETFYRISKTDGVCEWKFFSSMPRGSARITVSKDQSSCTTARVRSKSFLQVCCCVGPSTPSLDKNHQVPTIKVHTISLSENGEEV
How it was run: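 Membranes incubated 30 min at 25 °C with 0.5 nM [3H]-prazosin ± compound (0.3–1000 nM) in 50 mM buffer, pH 7.7, containing pargyline and 0.1% ascorbic acid. Unlabelled prazosin defined nonspecific binding. GF/B filtration, scintillation counting.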

[3] = target: T3, Alpha-1D adrenergic receptor (Homo sapiens, UniProt P25100); test: Displacement of [3H]prazosin from human cloned alpha1D adrenoceptor expressed in CHO cell membranes after 30 mins by liquid scintillation counter
T3 sequence (P25100 whole entry): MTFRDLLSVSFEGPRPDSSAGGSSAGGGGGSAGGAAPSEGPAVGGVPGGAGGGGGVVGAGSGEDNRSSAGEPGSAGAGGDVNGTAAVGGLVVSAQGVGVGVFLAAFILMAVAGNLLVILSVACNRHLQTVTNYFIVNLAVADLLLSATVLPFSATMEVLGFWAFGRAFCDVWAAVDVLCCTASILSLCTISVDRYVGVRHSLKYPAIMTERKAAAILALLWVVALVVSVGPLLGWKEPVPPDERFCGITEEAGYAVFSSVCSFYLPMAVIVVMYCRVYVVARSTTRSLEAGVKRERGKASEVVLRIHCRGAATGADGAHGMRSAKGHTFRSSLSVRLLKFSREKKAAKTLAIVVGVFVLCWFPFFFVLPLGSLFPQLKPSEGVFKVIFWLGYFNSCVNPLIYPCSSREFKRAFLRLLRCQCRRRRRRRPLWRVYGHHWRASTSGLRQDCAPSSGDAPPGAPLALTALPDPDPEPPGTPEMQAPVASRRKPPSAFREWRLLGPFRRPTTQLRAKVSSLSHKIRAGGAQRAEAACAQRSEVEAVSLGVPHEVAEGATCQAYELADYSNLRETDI

[4] = target: T4, 5-hydroxytryptamine receptor 1A (Rattus norvegicus, UniProt P19327); test: Displacement of [3H]-8-OH-DPAT from 5-HT1A receptor in rat hippocampal membranes after 30 mins by liquid scintillation counting; assay type: cell membranes, Hippocampus, Membrane
T4 sequence (P19327 whole entry): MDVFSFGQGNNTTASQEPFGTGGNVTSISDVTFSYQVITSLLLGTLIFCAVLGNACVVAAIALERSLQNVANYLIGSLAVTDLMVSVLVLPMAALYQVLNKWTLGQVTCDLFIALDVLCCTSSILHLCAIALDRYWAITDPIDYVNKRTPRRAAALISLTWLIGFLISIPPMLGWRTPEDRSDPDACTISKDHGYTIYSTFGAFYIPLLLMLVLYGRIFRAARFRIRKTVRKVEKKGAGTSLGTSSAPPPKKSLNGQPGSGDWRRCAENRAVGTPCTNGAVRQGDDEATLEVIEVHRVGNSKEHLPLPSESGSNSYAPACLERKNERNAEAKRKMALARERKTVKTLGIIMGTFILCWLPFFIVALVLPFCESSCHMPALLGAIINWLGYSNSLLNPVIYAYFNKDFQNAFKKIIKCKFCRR
How it was run: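 Crude rat hippocampal membranes in Tris-HCl 50 mM, pH 7.7, with pargyline and 4 mM CaCl2. […] Stopped by GF/B filtration, then scintillation counting. Ki from IC50 via Cheng–Prusoff; ≥3 experiments in triplicate.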

[5] = target: T5, Adrenergic receptor alpha-2 (Rattus norvegicus, UniProt P22086+P19328+P22909); test: Antagonist activity at alpha2 adrenoceptor in Sprague-Dawley rat prostatic vas deferens assessed as suppression of clonidine-mediated inhibition of twitch response after 30 mins; assay type: functional, tissue-based
T5 sequence (P22086 whole entry): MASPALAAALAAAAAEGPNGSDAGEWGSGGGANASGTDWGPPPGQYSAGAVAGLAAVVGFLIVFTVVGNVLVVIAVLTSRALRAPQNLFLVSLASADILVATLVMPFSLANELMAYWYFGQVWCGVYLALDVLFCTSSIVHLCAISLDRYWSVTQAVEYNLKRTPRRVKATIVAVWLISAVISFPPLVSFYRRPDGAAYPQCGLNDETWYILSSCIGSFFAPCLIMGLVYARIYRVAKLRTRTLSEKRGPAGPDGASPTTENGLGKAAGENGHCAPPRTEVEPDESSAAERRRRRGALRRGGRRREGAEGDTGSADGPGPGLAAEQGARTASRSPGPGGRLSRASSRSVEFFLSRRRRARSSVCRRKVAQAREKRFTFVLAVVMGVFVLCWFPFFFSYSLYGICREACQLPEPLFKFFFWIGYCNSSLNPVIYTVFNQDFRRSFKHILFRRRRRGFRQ
T5 sequence (P19328 whole entry): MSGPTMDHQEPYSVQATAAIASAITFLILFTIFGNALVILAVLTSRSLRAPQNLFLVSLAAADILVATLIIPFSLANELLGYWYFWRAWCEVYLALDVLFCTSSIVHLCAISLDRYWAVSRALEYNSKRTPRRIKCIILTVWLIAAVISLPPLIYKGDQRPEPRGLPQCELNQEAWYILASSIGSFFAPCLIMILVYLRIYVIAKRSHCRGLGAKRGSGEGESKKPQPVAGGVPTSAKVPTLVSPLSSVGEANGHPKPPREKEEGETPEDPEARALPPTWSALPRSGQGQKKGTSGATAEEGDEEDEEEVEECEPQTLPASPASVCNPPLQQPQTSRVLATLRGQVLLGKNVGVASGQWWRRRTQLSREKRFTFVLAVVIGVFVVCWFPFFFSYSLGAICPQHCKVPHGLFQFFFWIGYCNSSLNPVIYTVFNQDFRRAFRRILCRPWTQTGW
T5 sequence (P22909 whole entry): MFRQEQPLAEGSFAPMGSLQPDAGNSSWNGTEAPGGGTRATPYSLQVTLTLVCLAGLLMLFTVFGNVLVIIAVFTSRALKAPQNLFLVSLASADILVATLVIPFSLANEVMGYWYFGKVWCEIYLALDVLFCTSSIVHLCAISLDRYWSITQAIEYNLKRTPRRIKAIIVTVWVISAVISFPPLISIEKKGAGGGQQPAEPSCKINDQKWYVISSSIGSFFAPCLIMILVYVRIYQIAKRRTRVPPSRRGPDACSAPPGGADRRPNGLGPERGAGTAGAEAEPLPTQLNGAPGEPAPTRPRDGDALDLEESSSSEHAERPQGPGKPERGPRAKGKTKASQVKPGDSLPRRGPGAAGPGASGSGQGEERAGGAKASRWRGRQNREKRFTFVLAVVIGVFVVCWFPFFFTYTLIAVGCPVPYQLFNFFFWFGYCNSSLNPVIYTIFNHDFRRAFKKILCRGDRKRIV
How it was run: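 Prostatic vas deferens segments (1.5–2 cm) in Krebs at 37 °C, field-stimulated at 0.1 Hz with 3 ms square pulses, 20–40 V. Equilibrated 1 h at 0.35 g resting tension.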

[6] = target: T6, Alpha-1A adrenergic receptor (Cavia porcellus) (UniProt Q9WU25); test: Inverse agonist activity at alpha1A adrenoceptor in guinea pig thoracic aorta assessed as inhibition of ca2+-induced IRT at 10 nM after 30 mins; assay type: functional, tissue-based
T6 sequence (whole entry): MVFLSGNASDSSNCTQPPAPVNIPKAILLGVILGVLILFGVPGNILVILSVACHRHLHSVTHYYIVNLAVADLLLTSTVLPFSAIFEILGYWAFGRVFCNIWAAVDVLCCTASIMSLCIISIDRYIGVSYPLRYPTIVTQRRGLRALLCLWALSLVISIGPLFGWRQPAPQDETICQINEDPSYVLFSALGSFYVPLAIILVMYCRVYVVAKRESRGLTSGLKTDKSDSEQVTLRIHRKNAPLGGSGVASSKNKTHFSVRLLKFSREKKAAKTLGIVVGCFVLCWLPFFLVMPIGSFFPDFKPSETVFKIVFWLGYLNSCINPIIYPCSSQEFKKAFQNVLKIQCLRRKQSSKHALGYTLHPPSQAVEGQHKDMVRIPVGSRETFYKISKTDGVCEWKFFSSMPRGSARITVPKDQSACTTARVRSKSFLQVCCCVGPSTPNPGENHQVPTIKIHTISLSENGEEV
How it was run: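 Tissue in Krebs equilibrated 1 h at 1 g, then given a single (−)-noradrenaline dose. Washed 1 h in Ca2+-free Krebs with 0.1 mM EDTA, with agonist reapplied until no contraction (internal Ca2+ stores depleted). Antagonist 10 nM for 30 min, then Ca2+ 1.8 mM added. Result is % decrease versus IRT without any agent; mean ± SE, 4–7 experiments.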

| Ki [1] [nM] | Ki [2] [nM] | Ki [3] [nM] | Ki [4] [nM] | pA2 [5] | inhibition [6] [%] | Structure (SMILES) |
| --- | --- | --- | --- | --- | --- | --- |
| 33.9 | 5.62 | 3.98 | 17.4 |  |  | COc1cccc(OC)c1OCCNC[C@@H]1COc2cccc(Cl)c2O1 |
| 398 | 66.1 | 324 | 17.4 |  |  | COc1cccc(OC)c1OCCNC[C@@H]1COc2cccc(O)c2O1 |
| 646 | 813 | 263 | 123 |  |  | COc1cccc(OC)c1OCCNC[C@@H]1COc2c(OC)cccc2O1 |
|  |  |  |  | 6.92 | 84 | COc1cccc(OC)c1OCCNC[C@H]1COc2ccccc2O1.Cl |
| 102 | 18.2 | 7.41 | 31.6 |  |  | COc1cccc(OC)c1OCCNC[C@@H]1COc2cccc(F)c2O1 |
| 79.4 | 16.6 | 16.6 | 12.9 |  |  | COc1cccc(OC)c1OCCNC[C@@H]1COc2cccc(OC)c2O1 |

— ChEMBL document CHEMBL2150980 (Eur J Med Chem, 2012)
